From PMC11867109 (Chemical Science, 2025)
No end group written: not given here.

How the values were obtained:
[1] = Helicity and helical rigidity by circular dichroism; type: physicochemical; conditions: ratio between molar ellipticity in 15% TFE and in 100% TFE
[2] = system: human red blood cells; experiment: Hemolysis assay; type: cell-based; conditions: hRBC, at 64 μg mL^−1 peptide; mean ± SD
How it was run: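 Human red blood cells exposed to two-fold serial dilutions of test peptide, with 4096 µg mL⁻¹ as the assay's upper concentration limit. HC10 is interpolated continuously from the dilution series. Values are means of three independent experiments, each with at least two technical duplicates, with standard deviation.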

Substance: GLFDIIKKIAESF-NH2 [Aurein 1.2]
- Helical rigidity % ± SD [1]: 102 ± 2%
- hemolysis [2]: 37.2 ± 1.8%
